Bioassay records (PubChem BioAssay)
FGF22 binding = binders of recombinant human FGF22 by thermal shift | activity (Tm shift, normalised), % at 9.99 µM | Q9HCT0 | SYPRO orange fluorescence; percent of sucrose octasulfate shift, DMSO zero | 1.5% of 340,000 active;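 active means mean Tm shift, scaled 0 neutral to 100 positive control, at about 1.3% or above, every replicate too, limit read from the data; inconclusive means no clear call, values can overlap the other calls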
Target sequence (Q9HCT0 whole entry, looked up): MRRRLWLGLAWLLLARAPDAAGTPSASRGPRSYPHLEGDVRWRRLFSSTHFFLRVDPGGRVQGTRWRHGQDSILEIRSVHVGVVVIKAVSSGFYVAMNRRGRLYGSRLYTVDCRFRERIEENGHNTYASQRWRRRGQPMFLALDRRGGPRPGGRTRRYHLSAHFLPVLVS
ARNT-TACC3 inh = ARNT/TACC3 interaction disruption | Q9Y6A5 | AlphaScreen His-ARNT PAS-B/GST-TACC3 binding, luminescence; TACC3 fragment carries E629A point mutation | inhibition, % at 9.99 µM | 0.66% of 390,000 active;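 active means mean inhibition of replicates at least 50% and at least half of replicates each reaching 50%; inconclusive means half or more replicates reach 50% but mean below 50%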
SIRT5 inh = inhibitors of human sirtuin-5 desuccinylase; 1.1% of 330,000 active; Purified SirT5, succinyl-peptide AMC, trypsin-coupled fluorescence; inhibition, % at 15 µM; Q9NXA8; in the data active means inhibition above about 15%; inconclusive means no clear call, values can overlap the other calls
Target sequence (Q9NXA8 whole entry, looked up): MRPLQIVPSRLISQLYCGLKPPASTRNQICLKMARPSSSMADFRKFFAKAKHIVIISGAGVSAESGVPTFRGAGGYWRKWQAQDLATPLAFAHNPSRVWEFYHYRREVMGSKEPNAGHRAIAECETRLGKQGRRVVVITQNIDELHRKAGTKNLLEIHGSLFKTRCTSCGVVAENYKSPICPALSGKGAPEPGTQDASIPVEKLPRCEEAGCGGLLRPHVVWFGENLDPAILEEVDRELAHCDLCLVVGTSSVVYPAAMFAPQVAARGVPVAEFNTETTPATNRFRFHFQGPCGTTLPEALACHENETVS
FN deposit inh = fibronectin deposition inhibition. inhibition, % at 12.6 µM. AH1F fibroblasts, Alexa488-fibronectin deposition fluorescence, overnight. 0.086% of 350,000 active. AID 743247;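 active means mean inhibition across replicates of 30% or more, regardless of how many single replicates reach that level; inconclusive means mean under 30% yet at least half of replicates reach 30%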
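Measured by – fluorescence 485/525 nm · System – AH1F fibroblast monolayer, labelled fibronectin deposition · Amount – 10000 cells per well · Buffer or medium – serum-reduced DMEM (2% serum) · Doses – single dose, pinned · Also added – fluorescent fibronectin at 24 nM final · Schedule – 1 h cell attachment, overnight exposure to compound and label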
DENV2 CPE rescue = inhibitors of DENV2 cytopathic effect. DENV2-infected cells, cytopathic effect rescue, plate reader. CPE inhibition, % at 9.99 µM. 1.7% of 350,000 active. AID 651640; in the data active means CPE inhibition above about 20%, passing the limit was not always enough; inconclusive means no clear call, values can overlap the other calls; tested in BHK-21 cells
Xi reactivation = reactivates the inactive X chromosome in mouse fibroblasts. XiGFP mouse fibroblasts, % GFP-positive cells imaging, 3 d; cells co-treated with 5-aza-dC sensitizer; scaled so ellipticine positive control = 100%. activation, % at 7.58 µM. 0.055% of 360,000 active;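 active means mean normalized replicate activation at least 10% and every replicate at or above 10%; inconclusive means only one of the two criteria met; inactive means mean below 10% and not all replicates reach 10%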
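System: 68-5-11 XiGFP fibroblast line; Timing: 3 days compound exposure; Compound dosing: one concentration, pinned; Benchmarks: positive control ellipticine, 6 µM final; Buffer or medium: DMEM containing 5-aza-dC.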
Large screens that a line does not name were inactive; ! = not confirmed by another sample. In the library only some 3.8% were active in any assay of this set; here they are far more common.

COc1cc([N+](=O)[O-])c(C)cc1NC(=O)c1ccc(OC)c(OC)c1	FGF22 binding 43 (no result: ARNT-TACC3 inh, SIRT5 inh)
CC(OC(=O)c1ccc(NC(=O)CC#N)cc1)C(=O)NC(c1ccccc1)c1ccccc1 (configuration not stated)	SIRT5 inh 16
O=C(C[C@H]1CC[C@@H](NC(=O)c2ccc(F)cc2)[C@H](CO)O1)NCc1ccncn1	none (no result: FN deposit inh)
CCc1ccc(OCC(O)CN2CCN(c3ccccc3)CC2)cc1 (configuration not stated)	DENV2 CPE rescue 83 (no result: SIRT5 inh)
CO[C@@H]1CN(C)C(=O)c2ccc(NC(=O)Nc3c(C)noc3C)cc2OC[C@H](C)N(CCC(F)(F)F)C[C@H]1C	DENV2 CPE rescue 37 (no result: ARNT-TACC3 inh)
C[C@@H]1CN([C@H](C)CO)C(=O)Cc2cc(NC(=O)CCN3CCOCC3)ccc2O[C@H]1CN(C)Cc1ccc(-c2ccccc2)cc1	none (no result: ARNT-TACC3 inh, FN deposit inh)
Cc1cc(C)nc(N2CCCC(C(=O)NCc3ccc4c(c3)OCO4)C2)n1 (configuration not stated)	FGF22 binding 43.3
Cc1noc(C)c1NC(=O)Nc1ccc2c(c1)C(=O)N([C@@H](C)CO)C[C@@H](C)[C@@H](CN(C)Cc1ccc(C(=O)O)cc1)OCCCC[C@@H](C)O2	none (no result: SIRT5 inh, FN deposit inh)
C[C@H]1CN([C@@H](C)CO)C(=O)c2cc(NC(=O)C3CC3)ccc2O[C@H]1CN(C)Cc1ccc2c(c1)OCO2	none (no result: FN deposit inh)
C[C@H]1CN([C@@H](C)CO)C(=O)Cc2cc(NS(=O)(=O)c3cn(C)cn3)ccc2O[C@H]1CN(C)S(=O)(=O)c1cccs1	none
CC1=Nc2cc(C(=O)O)ccc2Sc2ccc(Br)cc21	SIRT5 inh 23
COCC(=O)N(C)C[C@H]1Oc2cc(-c3ccc(OC)cc3)ccc2S(=O)(=O)N([C@@H](C)CO)C[C@@H]1C	none (no result: FN deposit inh)
C[C@@H]1CN([C@@H](C)CO)C(=O)c2cc(NC(=O)Nc3ccc4c(c3)OCO4)ccc2O[C@@H]1CN(C)Cc1ccc2c(c1)OCO2	DENV2 CPE rescue 42 (no result: FN deposit inh)
COc1ccc(NC(=O)N/C=C/c2ccco2)cc1	FGF22 binding 43
C[C@H]1CN([C@@H](C)CO)S(=O)(=O)c2ccc(C3=CCCCC3)cc2O[C@H]1CN(C)C(=O)C1CCOCC1	none
Cn1c(CCNC(=O)c2ccco2)nc2cc(NC(=O)c3ccco3)ccc21	none (no result: FGF22 binding, SIRT5 inh, DENV2 CPE rescue, Xi reactivation)
CS(=O)(=O)N(CC(=O)Nc1ccc(S(=O)(=O)N2CCCC2)cc1)c1ccccc1	FGF22 binding 43
O=C1/C(=C\c2ccc(Cl)cc2)CCC1CNc1ccc(Cl)cc1 (configuration not stated)	DENV2 CPE rescue 63
CCC(=O)N(CC(C)C)C[C@H]1[C@H](c2ccccc2)[C@@H](CO)N1C(=O)C1CCC1	none
O=C(c1ccc(C(F)(F)F)cc1)C1CCCN(C(=O)CN2C(=O)CSC2=O)C1 (configuration not stated)	none (no result: FN deposit inh)
CO[C@@H]1CN(C)C(=O)c2cc(NC(C)=O)ccc2OC[C@@H](C)N(S(=O)(=O)c2cn(C)cn2)C[C@H]1C	none
O=C(C[C@H]1C[C@@H]2c3cc(NC(=O)Nc4ccc(C(F)(F)F)cc4)ccc3O[C@@H]2[C@@H](CO)O1)NCc1ccc2c(c1)OCO2	SIRT5 inh 25
CN(C)c1ccc2c(c1)[C@@H]1C[C@H](CC(=O)NCc3ccccc3)O[C@@H](CO)[C@@H]1O2	DENV2 CPE rescue 21
C[C@H]1CN([C@@H](C)CO)S(=O)(=O)c2ccc(C#Cc3ccc(F)cc3)cc2O[C@@H]1CN(C)S(C)(=O)=O	SIRT5 inh 13
CCOc1cc(/C=N/N=C2/NC(=O)C(CC(=O)O)S2)ccc1OCc1ccc(Cl)cc1 (configuration not stated)	none
COc1ccc(NC(=O)N[C@@H]2CC[C@H](CCn3cc(-c4ccc(F)cc4)nn3)O[C@@H]2CO)cc1	none
C[C@@H]1CCCCO[C@H](CN(C)Cc2ccc(Cl)c(Cl)c2)[C@H](C)CN([C@@H](C)CO)C(=O)c2cc(NC(=O)Cc3ccccc3)ccc2O1	none (no result: FN deposit inh)
Cc1cc(NC(=O)Nc2ccccc2F)ccc1Br	FN deposit inh 39 (no result: ARNT-TACC3 inh)
C[C@@H]1CN([C@@H](C)CO)S(=O)(=O)c2ccc(C#CCN(C)C)cc2O[C@@H]1CN(C)C	none
COc1ccc(Cl)cc1-c1cc(C(=O)Nc2ccc(C)c(NS(C)(=O)=O)c2)[nH]n1	none (no result: ARNT-TACC3 inh)
CCOC(=O)N1CCN(C(=O)C(=O)NNC(=O)COc2ccc(Cl)cc2)CC1	FGF22 binding 44 (no result: ARNT-TACC3 inh)
CCC1CN(C(=O)N2CCC(C(=O)NCc3ccccc3C)CC2)c2ccccc2O1 (configuration not stated)	none
C[C@H]1CCCCO[C@H](CN(C)Cc2ccc(C(F)(F)F)cc2)[C@@H](C)CN([C@@H](C)CO)C(=O)c2cc(NS(=O)(=O)c3ccccc3)ccc2O1	SIRT5 inh 20 (no result: FGF22 binding)
CCCc1c(C(=O)Nc2cc(C(C)(C)C)on2)cnn1-c1ccccc1	DENV2 CPE rescue 29
O=C(C[C@@H]1C=C[C@H](NC(=O)C2CCOCC2)[C@@H](CO)O1)Nc1ccc(-c2ccccc2)cc1	none
C[C@H]1CN([C@@H](C)CO)C(=O)Cc2cc(NC(=O)CCN3CCOCC3)ccc2O[C@H]1CN(C)CC1CCCCC1	SIRT5 inh 20 (no result: FN deposit inh)
COc1ccc(CN(C)C[C@H]2OCCCC[C@H](C)Oc3ccc(NS(=O)(=O)c4ccc(F)cc4)cc3C(=O)N([C@H](C)CO)C[C@H]2C)cc1	DENV2 CPE rescue 33
COc1ccc(C(C(=O)NCC2CCCO2)N(Cc2cccs2)C(=O)c2snc(C(N)=O)c2N)cc1OC (configuration not stated)	none
COC1=C(Nc2ccccc2)C(=O)c2ccccc2C1=O	ARNT-TACC3 inh 46 (no result: FGF22 binding, SIRT5 inh, FN deposit inh, DENV2 CPE rescue, Xi reactivation)
C/C=C/c1ccc2c(c1)O[C@H](CN(C)C(=O)C1CCCCC1)[C@H](C)CN([C@H](C)CO)S2(=O)=O	none (no result: FN deposit inh)
CN(C)CC(=O)N[C@@H]1CC[C@@H](CCn2cc(C3CCCC3)nn2)O[C@@H]1CO	none
COc1ccc(C#Cc2ccc3c(c2)O[C@@H](CN(C)C(=O)CN2CCOCC2)[C@@H](C)CN([C@@H](C)CO)S3(=O)=O)cc1	none (no result: FN deposit inh)
COC1=C(N)C(=O)c2nc(C)ccc2C1=O	ARNT-TACC3 inh 30
CN(C)CC#Cc1ccc([C@@H]2[C@@H](CO)N3CCCCN(C(=O)c4ccc5c(c4)OCO5)C[C@@H]23)cc1	none (no result: FN deposit inh)
COC(=O)c1ccccc1S(=O)(=O)N1CCC(C(=O)NCc2ccccn2)CC1	FGF22 binding 43 (no result: ARNT-TACC3 inh, SIRT5 inh)
